In ChEMBL document CHEMBL1148017, “Radioiodination of new EGFR inhibitors as potential SPECT agents for molecular imaging of breast cancer” (Bioorg Med Chem, 2007):
Activity calls are given as the source filed them. The calls are words filed in the database; no cut-off is given here.

What was measured:
Stomach [1] = experiment: Biodistribution in CD1 mouse stomach at 175 to 200 kBq, iv after 4 hrs; type: ADME, organism-based; conditions: in vivo
Summary of the method: (§1)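 Female CD-1 mice (20-25 g, groups of 5) given the radioiodinated compound via tail vein, 175-200 kBq in saline (100 µL) with 0.1% Tween 20. Injected dose taken as syringe activity before minus after. Killed at 1 and 4 h; organs removed, weighed and gamma-counted. Values are % ID per total organ, mean ± SD.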

Stomach [2] = experiment: Biodistribution in CD1 mouse stomach at 175 to 200 kBq, iv after 1 hr; type: ADME, organism-based; conditions: in vivo; summary of the method: as §1
[3] = Partition coefficient, log P at pH 7.4; type: physicochemical; conditions: octanol/water
Summary of the method: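 Shake-flask method with back-extraction. Radiotracer placed in mutually saturated octanol and PBS pH 7.4, vortexed and centrifuged (3000 rpm, 10 min, rt). Both phases gamma-counted. 0.5 mL of octanol re-extracted against an equal volume of PBS and counting repeated. log P is taken from the octanol/buffer count ratio.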

Serum = experiment: Protein binding in human serum; type: ADME, cell-free
Summary of the method: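 Radioiodinated tracer (≈370 kBq) incubated in 1 mL fresh human serum at 37 °C. Duplicate 100 µL samples taken at 15 min, 1, 2, 4 and 21 h. Proteins precipitated with 200 µL ethanol, cooled to 4 °C and centrifuged. Pellet washed with ethanol and gamma-counted. Pellet activity is expressed as % of total activity.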

Thyroid gland [4] = experiment: Biodistribution in CD1 mouse thyroid at 175 to 200 kBq, iv after 4 hrs; type: ADME, organism-based; conditions: in vivo; summary of the method: as §1
Liver [5] = experiment: Biodistribution in CD1 mouse liver at 175 to 200 kBq, iv after 4 hrs; type: ADME, organism-based; conditions: in vivo; summary of the method: as §1
Thyroid gland [6] = experiment: Biodistribution in CD1 mouse thyroid at 175 to 200 kBq, iv after 1 hr; type: ADME, organism-based; conditions: in vivo; summary of the method: as §1
Liver [7] = experiment: Biodistribution in CD1 mouse liver at 175 to 200 kBq, iv after 1 hr; type: ADME, organism-based; conditions: in vivo; summary of the method: as §1
[8] = target: Epidermal growth factor receptor (Homo sapiens) (UniProt P00533); experiment: Inhibition of EGFR autophosphorylation in human A431 cells at 0.1 uM; type: cell-based; conditions: A-431
Chain of Epidermal growth factor receptor (Homo sapiens) (P00533 whole entry): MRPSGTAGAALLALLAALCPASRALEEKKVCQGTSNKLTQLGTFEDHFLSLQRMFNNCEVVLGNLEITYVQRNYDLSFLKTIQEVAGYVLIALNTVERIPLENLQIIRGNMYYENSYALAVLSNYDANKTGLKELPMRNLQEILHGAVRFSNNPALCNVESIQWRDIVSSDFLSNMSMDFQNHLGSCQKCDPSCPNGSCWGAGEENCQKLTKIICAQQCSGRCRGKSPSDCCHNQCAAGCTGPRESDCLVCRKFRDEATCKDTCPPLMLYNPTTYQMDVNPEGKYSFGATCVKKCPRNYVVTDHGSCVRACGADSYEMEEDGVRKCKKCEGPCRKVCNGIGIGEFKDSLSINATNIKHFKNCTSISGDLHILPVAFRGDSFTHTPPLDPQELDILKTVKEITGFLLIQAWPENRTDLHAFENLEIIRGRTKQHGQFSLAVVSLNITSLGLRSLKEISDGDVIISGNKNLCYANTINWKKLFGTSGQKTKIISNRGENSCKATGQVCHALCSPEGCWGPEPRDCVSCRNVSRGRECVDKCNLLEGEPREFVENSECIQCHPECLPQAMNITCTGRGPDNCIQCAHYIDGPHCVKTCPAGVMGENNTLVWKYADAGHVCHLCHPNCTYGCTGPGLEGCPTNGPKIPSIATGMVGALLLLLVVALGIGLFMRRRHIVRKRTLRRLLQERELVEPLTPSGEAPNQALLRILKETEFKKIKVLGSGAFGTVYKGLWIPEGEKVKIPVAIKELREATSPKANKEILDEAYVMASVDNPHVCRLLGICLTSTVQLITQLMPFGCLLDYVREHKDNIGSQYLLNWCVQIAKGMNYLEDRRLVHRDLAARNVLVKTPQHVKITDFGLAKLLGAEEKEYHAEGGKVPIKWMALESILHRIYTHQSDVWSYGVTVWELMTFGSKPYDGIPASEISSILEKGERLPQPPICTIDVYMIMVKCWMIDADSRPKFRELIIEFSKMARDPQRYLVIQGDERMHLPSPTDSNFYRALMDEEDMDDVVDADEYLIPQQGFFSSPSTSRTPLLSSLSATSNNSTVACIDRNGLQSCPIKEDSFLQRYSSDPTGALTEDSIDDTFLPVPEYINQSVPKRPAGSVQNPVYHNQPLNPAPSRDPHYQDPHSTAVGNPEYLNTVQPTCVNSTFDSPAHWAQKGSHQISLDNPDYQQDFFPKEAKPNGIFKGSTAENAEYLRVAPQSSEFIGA
Summary of the method: (§2)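 A431 cells grown to about 70% confluence, serum-starved 24 h, then given compound (0.1–5 µM) for 2 h and stimulated with EGF 20 ng/mL for 5 min. Lysates loaded at equal total protein (BCA), run on 8% SDS-PAGE and blotted to PVDF. Probed with anti-phosphotyrosine PY20 and an HRP anti-mouse secondary, detected by ECL. Bands quantified against controls with and without EGF, no drug.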

A-431 = experiment: Growth inhibition of human A431 cells by MTT assay; type: functional, cell-based
Summary of the method: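 A431 cells kept in high-glucose D-MEM with 10% foetal calf serum, 37 °C, 5% CO2. Plated at 3×10^3 cells/well and grown 24 h, then exposed to 1–50 µM compound (4 replicates) for 24, 48 and 72 h. MTT 1 mg/mL in phenol-red-free RPMI for 4 h, isopropanol solubilisation, A540 against 620 nm reference. % of untreated control plotted semi-log against concentration; IC50 read from the curve.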

[9] = target: Epidermal growth factor receptor (Homo sapiens) (UniProt P00533); experiment: Inhibition of EGFR autophosphorylation in human A431 cells at 1 uM; type: cell-based; conditions: A-431; summary of the method: as §2

| Drug uptake (Stomach [1]) [%ID] | Drug uptake (Stomach [2]) [%ID] | logD [3] | Activity (Serum) [%] | Drug uptake (Thyroid gland [4]) [%ID] | Drug uptake (Liver [5]) [%ID] | Drug uptake (Thyroid gland [6]) [%ID] | Drug uptake (Liver [7]) [%ID] | Activity [8] | IC50 (A-431) [µM] | inhibition [9] [%] | SMILES |
| --- | --- | --- | --- | --- | --- | --- | --- | --- | --- | --- | --- |
| 3.9 | 35.2 | 2.25 | 6 | 13.2 | 2.3 | 5.7 | 6.1 |  |  |  | O=C(CC[125I])Nc1ccc2ncnc(Nc3ccc(F)c(Cl)c3)c2c1 |
|  |  |  |  |  |  |  |  | Active | 3 | 100 | O=C(CCBr)Nc1ccc2ncnc(Nc3ccc(F)c(Cl)c3)c2c1 |
|  |  |  |  |  |  |  |  | Active | 2 | 100 | O=C(CCI)Nc1ccc2ncnc(Nc3ccc(F)c(Cl)c3)c2c1 |
|  |  |  |  |  |  |  |  |  | 25 | 95 | Nc1ccc2ncnc(Nc3ccc(F)c(Cl)c3)c2c1 |
